From ChEMBL document CHEMBL1926668, “Triazine-based vanilloid 1 receptor open channel blockers: design, synthesis, evaluation, and SAR analysis” (J Med Chem, 2011)
Active and inactive are the calls of the source. No cut-off for these calls is given here.

What was measured:
[1] = molecular target: Transient receptor potential cation channel subfamily V member 1 (Rattus norvegicus, UniProt O35433); experiment: Antagonist activity at rat TRPV1 expressed in Xenopus laevis oocytes assessed as blockage of capsaicin-induced current at holding potential -60 mV by two-microelectrode voltage -clamp amplifier; format: functional, cell-based, Oocyte
Transient receptor potential cation channel subfamily V member 1, sequence (O35433 whole entry): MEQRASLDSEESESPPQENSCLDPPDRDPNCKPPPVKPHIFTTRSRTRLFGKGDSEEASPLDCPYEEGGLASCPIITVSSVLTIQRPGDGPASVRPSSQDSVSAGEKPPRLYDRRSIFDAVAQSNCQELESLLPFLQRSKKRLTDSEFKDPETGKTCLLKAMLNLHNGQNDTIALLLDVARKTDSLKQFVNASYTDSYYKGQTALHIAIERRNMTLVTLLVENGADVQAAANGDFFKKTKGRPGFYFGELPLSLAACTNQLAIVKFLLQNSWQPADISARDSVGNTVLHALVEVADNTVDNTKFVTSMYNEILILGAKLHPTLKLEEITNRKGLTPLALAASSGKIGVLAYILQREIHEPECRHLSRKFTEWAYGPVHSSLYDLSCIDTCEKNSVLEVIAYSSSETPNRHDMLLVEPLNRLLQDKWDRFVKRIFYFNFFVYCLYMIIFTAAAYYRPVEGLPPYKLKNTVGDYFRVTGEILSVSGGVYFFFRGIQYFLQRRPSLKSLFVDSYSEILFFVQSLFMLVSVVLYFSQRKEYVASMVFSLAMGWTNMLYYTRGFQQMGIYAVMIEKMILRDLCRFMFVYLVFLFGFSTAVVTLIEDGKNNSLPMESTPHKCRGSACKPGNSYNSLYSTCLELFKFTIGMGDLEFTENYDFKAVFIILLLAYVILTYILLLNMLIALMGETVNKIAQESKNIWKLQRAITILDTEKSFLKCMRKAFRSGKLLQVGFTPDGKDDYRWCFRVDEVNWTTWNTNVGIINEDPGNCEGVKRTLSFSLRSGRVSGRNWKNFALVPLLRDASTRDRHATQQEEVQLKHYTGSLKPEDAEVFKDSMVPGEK

[2] = molecular target: Transient receptor potential cation channel subfamily V member 1 (Rattus norvegicus) (UniProt O35433); experiment: Antagonist activity at rat TRPV1 expressed in Xenopus laevis oocytes assessed as blockage of capsaicin-induced current at holding potential -60 mV at 10 uM by two-microelectrode voltage -clamp amplifier; format: functional, cell-based; parameters: scale not given: the % may be the effect or the level left; settings: Oocyte
Transient receptor potential cation channel subfamily V member 1 (Rattus norvegicus), sequence (O35433 whole entry): as above

[3] = molecular target: Transient receptor potential cation channel subfamily V member 1 (Rattus norvegicus) (UniProt O35433); experiment: Antagonist activity at rat TRPV1 expressed in Xenopus laevis oocytes assessed as blockage of capsaicin-induced current at depolarizing membrane potential and 10 uM by two-microelectrode voltage -clamp amplifier; format: functional, cell-based; settings: Oocyte
Procedure, shortened: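 Voltage-dependence protocol in rat TRPV1 oocytes, Mg2+ Ringer's, 20 C. Currents were evoked by 10 μM capsaicin with a linear ramp from -60 to +60 mV over 5 s (25 mV/s), with or without 10 μM compound. Leak current measured without agonist was subtracted. Fractional block was plotted against voltage and fitted to the Woodhull model.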

[4] = Antagonist activity at TRPM8; format: functional
[5] = Antagonist activity at NMDAR; format: functional
[6] = Antagonist activity at TRPM8 at 1 uM; format: functional; parameters: scale not given: the % may be the effect or the level left
[7] = Antagonist activity at NMDAR at 1 uM; format: functional; parameters: scale not given: the % may be the effect or the level left
[8] = Antagonist activity at TRPM8 at 10 uM; format: functional; parameters: scale not given: the % may be the effect or the level left
[9] = Antagonist activity at NMDAR at 10 uM; format: functional; parameters: scale not given: the % may be the effect or the level left
[10] = Selectivity ratio of IC50 for TRPM8 to IC50 for rat TRVP1
[11] = Selectivity ratio of IC50 for NMDAR to IC50 for rat TRVP1
[12] = molecular target: Transient receptor potential cation channel subfamily V member 1 (Rattus norvegicus) (UniProt O35433); experiment: Competitive inhibition of rat TRPV1 expressed in Xenopus laevis oocytes; format: cell-based; settings: Oocyte
[13] = molecular target: Transient receptor potential cation channel subfamily V member 1 (Rattus norvegicus) (UniProt O35433); experiment: Agonist activity at rat TRPV1 expressed in Xenopus laevis oocytes assessed as stimulation of capsaicin-induced current at holding potential -60 mV at 10 uM by two-microelectrode voltage -clamp amplifier; format: functional, cell-based; settings: Oocyte
Procedure, shortened: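 Rat TRPV1-expressing Xenopus oocytes under two-electrode voltage clamp at -60 mV in Mg2+ Ringer's buffer, 20 C. Compound at 10 μM applied without capsaicin, and the inward current it activated was recorded.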

[14] = molecular target: Transient receptor potential cation channel subfamily V member 1 (Rattus norvegicus) (UniProt O35433); experiment: Antagonist activity at rat TRPV1 expressed in Xenopus laevis oocytes assessed as blockage of capsaicin-induced current at negative membrane potentials and 10 uM by two-microelectrode voltage -clamp amplifier; settings: Oocyte

CN(C)CCCNc1nc(NCc2ccc(Cl)cc2Cl)nc(NCc2ccc(Cl)cc2Cl)n1
IC50 [1]: 0.84 µM

CN(C)CCCNc1nc(NCCc2ccc([N+](=O)[O-])cc2)nc(NCCc2ccc([N+](=O)[O-])cc2)n1
IC50 [1]: 1.63 µM

CN1CCCC1CCNc1nc(NCCc2ccc(Cl)cc2)nc(NCCc2ccc(Cl)cc2)n1 (configuration not stated)
IC50 [1]: 1.2 µM

CN1CCN(Nc2nc(NCCc3ccc(Cl)cc3)nc(NCCc3ccc(Cl)cc3)n2)CC1
IC50 [1]: 6.4 µM

CN(C)CCCNc1nc(NCCC2=CCCCC2)nc(NCCC2=CCCCC2)n1
IC50 [1]: 218 µM

CN(C)CCCNc1nc(NCCc2ccccc2)nc(NCCc2ccccc2)n1
IC50 [1]: 0.67 µM

NCCN1CCN(c2nc(NCCc3ccc(Cl)cc3)nc(NCCc3ccc(Cl)cc3)n2)CC1
IC50 [1]: 0.96 µM

CN1CCCC1CCN(CC(N)=O)C(=O)CC1C(=O)N(CCc2ccc(Cl)cc2Cl)CC(=O)N1CCc1ccc(Cl)cc1Cl (configuration not stated)
Activity [2]: 40%

NC(N)=NCCCCNc1nc(NCCc2ccc(F)cc2)nc(NCCc2ccc(F)cc2)n1
IC50 [1]: 0.55 µM

CN(C)CCCNc1nc(NCCc2ccccc2F)nc(NCCc2ccccc2F)n1
IC50 [1]: 0.45 µM

CCCCNc1nc(NCc2ccc(C(=O)O)cc2)nc(NCc2ccc(C(=O)O)cc2)n1
IC50 [1]: 229 µM

CN(C)CCCCCNc1nc(NCCc2ccc(F)cc2)nc(NCCc2ccc(F)cc2)n1
IC50 [1]: 0.1 µM

CCCCNCC(=O)N(CCc1ccc(Cl)cc1Cl)CC(=O)N(CCc1ccc(Cl)cc1Cl)CC(N)=O
Activity [2]: 34%

CN(C)CCCNc1nc(NCCc2ccc(F)cc2)nc(NCCc2ccc(F)cc2)n1
IC50 [1]: 0.05 µM | Activity [3]: inactive | IC50 [4]: 7.5 µM | IC50 [5]: 9.2 µM | Activity [6]: 37% | Activity [7]: 25% | Activity [8]: 55% | Activity [9]: 51% | Ratio IC50 [10]: 150 | Ratio IC50 [11]: 150 | inhibition [12]: inactive | Activity [13]: inactive | Activity [14]: Active

CN(C)CCCNc1nc(NCCc2ccc(Cl)cc2Cl)nc(NCCc2ccc(Cl)cc2Cl)n1
IC50 [1]: 1.21 µM

CN(C)CCN1CCN(c2nc(NCCc3ccc(F)cc3)nc(NCCc3ccc(F)cc3)n2)CC1
IC50 [1]: 18.6 µM | Activity [13]: Active

CN(C)CCCNc1nc(NCc2ccc3c(c2)OCO3)nc(NCc2ccc3c(c2)OCO3)n1
IC50 [1]: 4.98 µM

CN1CCCC1CCN1CC(=O)N(CCc2ccc(Cl)cc2Cl)C(CC(=O)N(CCc2ccc(Cl)cc2Cl)CC(N)=O)C1=O (configuration not stated)
Activity [2]: 3%

CN(C)CCOCCNc1nc(NCCc2ccc(F)cc2)nc(NCCc2ccc(F)cc2)n1
IC50 [1]: 7.05 µM

CN(C)CCCNCC(=O)N(CCc1ccc(Cl)cc1)CC(=O)N(CCc1ccc(Cl)cc1)CC(N)=O
Activity [2]: 45%

CN(C)CCCNc1nc(NCc2ccc(F)cc2F)nc(NCc2ccc(F)cc2F)n1
IC50 [1]: 3.3 µM

N=C(N)NCCCCN(CC(N)=O)C(=O)CC1C(=O)N(CCc2ccc(Cl)cc2Cl)CC(=O)N1CCc1ccc(Cl)cc1Cl (configuration not stated)
Activity [2]: 30%

CN(C)CCCOc1nc(NCCc2ccc(F)cc2)nc(NCCc2ccc(F)cc2)n1
IC50 [1]: 6.14 µM

CN(C)CCCNc1nc(NCCc2c[nH]c3ccccc23)nc(NCCc2c[nH]c3ccccc23)n1
IC50 [1]: 2.33 µM

CN(C)CCCNc1nc(N2CCN(C(c3ccc(F)cc3)c3ccc(F)cc3)CC2)nc(N2CCN(C(c3ccc(F)cc3)c3ccc(F)cc3)CC2)n1
IC50 [1]: 56.4 µM

COc1ccc(CCNc2nc(NCCCN(C)C)nc(NCCc3ccc(OC)cc3)n2)cc1
IC50 [1]: 0.97 µM

CN(C)CCCNc1nc(NCc2ccc(Cl)cc2)nc(NCc2ccc(Cl)cc2)n1
IC50 [1]: 2.62 µM

CCN(CC)CCCNCC(=O)N(CCc1ccc(Cl)cc1Cl)CC(=O)N(CCc1ccc(Cl)cc1Cl)CC(N)=O
Activity [2]: 99%

CN(C)CCNc1nc(NCCc2ccc(Cl)cc2)nc(NCCc2ccc(Cl)cc2)n1
IC50 [1]: 6.7 µM

CN1CCC(N2CCN(c3nc(NCCc4ccc(F)cc4)nc(NCCc4ccc(F)cc4)n3)CC2)CC1
IC50 [1]: 70.9 µM

CN(C)CCCNc1nc(NCCc2cccc(F)c2)nc(NCCc2cccc(F)c2)n1
IC50 [1]: 0.3 µM

CCN(CC)CCCN1CC(=O)N(CCc2ccc(Cl)cc2Cl)C(CC(=O)N(CCc2ccc(Cl)cc2Cl)CC(N)=O)C1=O (configuration not stated)
Activity [2]: 3%

CN(C)CCCNc1nc(NCc2ccc(C(=O)O)cc2)nc(NCc2ccc(C(=O)O)cc2)n1
IC50 [1]: 178 µM

CN1CCCC1CCN1CC(=O)N(CCc2ccccc2)C(CC(=O)N(CCc2ccc(Cl)cc2Cl)CC(N)=O)C1=O (configuration not stated)
Activity [2]: 28%

CN(C)CCCNc1nc(N2CCc3c([nH]c4ccccc34)C2)nc(N2CCc3c([nH]c4ccccc34)C2)n1
IC50 [1]: 7 µM

COC(=O)c1ccc(CNc2nc(NCCCN(C)C)nc(NCc3ccc(C(=O)OC)cc3)n2)cc1
IC50 [1]: 69.1 µM

N=C(N)NCCCCN(CC(N)=O)C(=O)CC1C(=O)N(CCc2ccc(Cl)cc2)CC(=O)N1CCc1ccc(Cl)cc1 (configuration not stated)
Activity [2]: 55%

NC(=O)CN(CCc1ccc(Cl)cc1Cl)C(=O)CN(CCc1ccc(Cl)cc1Cl)C(=O)CNCCCO
Activity [2]: 32%

CN(C)CCCNCC(=O)N(CCc1ccc(Cl)cc1Cl)CC(=O)N(CCc1ccc(Cl)cc1Cl)CC(N)=O
Activity [2]: 55%

CN(C)CCCNc1nc(NCc2ccc(F)cc2)nc(NCc2ccc(F)cc2)n1
IC50 [1]: 3.06 µM

CN(C)CCCNc1nc(NCCc2ccc(Cl)cc2)nc(NCCc2ccc(Cl)cc2)n1
IC50 [1]: 0.5 µM | Activity [13]: Active

CN(C)CCCNc1nc(NCc2ccc(C(F)(F)F)cc2)nc(NCc2ccc(C(F)(F)F)cc2)n1
IC50 [1]: 0.66 µM

CN1CCCC1CCNCC(=O)N(CCc1ccc(Cl)cc1Cl)CC(=O)N(CCc1ccc(Cl)cc1Cl)CC(N)=O (configuration not stated)
Activity [2]: 99%
